RGS4 pot – RGS4 potentiation or activation; AID 463111; 310,000 tested, 0.92% active; HEK293 M3R/inducible RGS4, carbachol calcium flux Fluo4; active compounds read low; B-score at 10 µM;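 active = B-score of the integrated calcium signal more than 4 SD below the library mean, with starting fluorescence not abnormally high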;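 also: negative B-score means reduced calcium response which marks RGS4 activation or potentiation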
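Material: Inducible-RGS4 HEK293 cells carrying M3 receptor; also added: carbachol at ECmax as muscarinic agonist stimulus; incubation: compound preincubation 20 min at room temperature before agonist; signal: Fluo4-AM (2 µM) calcium-flux fluorescence, kinetic read; measure: integrated calcium ratio converted to B score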
MrgX1 allo act – allosterically activates human MrgX1 receptor signaling. Q96LB2. MrgX1-HEK293, Fluo-4 calcium flux, FDSS; active compounds read high. B-score at 10 µM. 310,000 tested, 0.63% active;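 active = plate-corrected calcium response at least 3 library SD above typical, normal starting fluorescence, not activating the receptor alone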;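 also: compound read alongside a low EC10 to EC30 dose of BAM8-22 agonist; peak minus trough fluorescence over baseline measured at the second addition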
Target sequence (Q96LB2 whole entry, looked up): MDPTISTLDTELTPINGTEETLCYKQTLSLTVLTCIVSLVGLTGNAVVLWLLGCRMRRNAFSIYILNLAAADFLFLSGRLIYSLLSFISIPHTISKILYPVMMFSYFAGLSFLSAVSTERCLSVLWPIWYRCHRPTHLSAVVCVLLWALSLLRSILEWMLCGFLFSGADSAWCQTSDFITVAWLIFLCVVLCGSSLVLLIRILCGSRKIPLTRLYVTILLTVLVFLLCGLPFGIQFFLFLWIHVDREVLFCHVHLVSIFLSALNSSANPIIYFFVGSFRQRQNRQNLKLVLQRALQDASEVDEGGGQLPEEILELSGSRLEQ
MrgX1 ag – human MrgX1 receptor agonism, primary screen; MrgX1-HEK293 cells, Fluo-4 calcium fluorescence, agonist mode; active compounds read high; 310,000 tested, 0.44% active; AID 588627; B-score at 10 µM; Q96LB2;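 active = calcium response B-score plate-corrected fluorescence ratio at least 3 library SD, with starting fluorescence B-score inside 5 SD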
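Material: MrgX1-expressing HEK293 cells; input: 15,000 cells per well; doses: test compound given as first of three sequential additions; schedule: overnight plating before 1 h dye loading; technique: Fluo-4 NW calcium-flux fluorescence, kinetic read; evaluation: baseline-normalised fluorescence change ratio, B-scored; control set: plate-wise positive and negative controls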
MrgX1 antagonist – blocks BAM8-22 activation of human MrgX1 receptor; MRGX1-HEK293 calcium flux, Fluo-4, BAM8-22 antagonism; active compounds read low; B-score at 10 µM; 310,000 tested, 1.3% active;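 active = calcium-response B-score plate-corrected more than 3 library SD below zero, starting fluorescence within 5 deviations, no agonist response on first addition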;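 also: peak minus trough fluorescence over baseline after final BAM8-22 challenge near maximal dose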
RGS4 inh – human RGS4 inhibition | B-score at 10 µM | 310,000 tested, 0.45% active | HEK293 M3R/RGS4 inducible, Fluo-4 calcium flux; active compounds read high; triggered by carbachol at its EC20 | AID 463165;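 active = B-score, a plate-corrected calcium signal, over three deviations above library mean, with baseline fluorescence within five deviations of library mean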;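 also: RGS4 expression induced by doxycycline in cells with stable M3 receptor; B-score is computed from the integrated fluorescence ratio over baseline after carbachol; higher B-score means a larger calcium signal and so more RGS4 inhibition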
Target sequence (P49798 whole entry, looked up): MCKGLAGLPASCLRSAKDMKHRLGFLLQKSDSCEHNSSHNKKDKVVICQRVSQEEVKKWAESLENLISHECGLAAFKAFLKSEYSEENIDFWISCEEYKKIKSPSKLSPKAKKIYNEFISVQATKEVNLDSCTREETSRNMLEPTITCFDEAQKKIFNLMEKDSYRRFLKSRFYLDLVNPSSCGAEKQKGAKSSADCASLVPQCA
An asterisk follows results filed as active; i = inactive; nt = not tested or not shown. Rows were chosen to be rich in hits. Some 3.5% of all compounds tested hit in one or more screens of this group.

SMILES | RGS4 pot | MrgX1 allo act | MrgX1 ag | MrgX1 antagonist | RGS4 inh
CN=c1scc(-c2cccs2)n1/N=C/c1ccc(O)c(O)c1O | i | 14* | i | i | i
Cc1cc(C(F)(F)F)c(C#N)c(Sc2ccccc2)n1 | i | 9.6* | i | i | i
Cc1ccc(S(=O)(=O)c2c(N)n(Cc3ccco3)c3nc4ccccc4nc23)cc1C | i | i | i | -4.8* | i
O=[N+]([O-])c1cc([N+](=O)[O-])c(Oc2ccccc2F)cc1NN1CCCCC1 | -7* | i | i | i | i
CCN(Cc1ccccc1)S(=O)(=O)c1ccc(C(=O)N(CCCN(C)C)c2nc3cc4c(cc3s2)OCO4)cc1 | -7.5* | i | i | i | i
O=C(CCN1CCC(c2ccc(Cl)s2)=N1)c1ccc(Cl)s1 | i | i | i | -4.9* | i
CCCCNC(=O)c1nn(-c2ccccc2OC)c(=O)c2ccccc12 | i | i | i | i | i
O=C(COc1ccc(S(=O)(=O)N2CCOCC2)cc1Cl)NCc1ccccn1 | i | i | i | i | i
O=C(N/N=C/c1ccc(OC(=O)c2ccccc2Cl)cc1)c1cc(O)cc(O)c1 | -7.6* | i | i | i | i
Fc1ccccc1CN1CCCCCCC1 | i | i | i | i | i
CCN(CCCNC(=O)CCCCn1c(=O)[nH]c2ccccc2c1=O)c1ccccc1 | i | i | i | -5* | i
Cc1ccc(-c2c(C(=O)N/N=C/c3ccsc3)nnn2-c2nonc2N)cc1 | i | i | i | i | i
O=c1cc(C(F)(F)F)nc(SCc2cccc3ccccc23)[nH]1 | i | i | i | -5.1* | i
O=C(NCCCN1CCCC1=O)c1cc(COc2ccc(F)cc2F)on1 | i | i | i | i | i
CCC1CCCCN1S(=O)(=O)c1ccc2c(c1)CCN2C(=O)C1CCC1 (centres undefined) | i | i | i | i | i
CCOC(=O)C(=Cc1ccc(F)cc1)C(=O)OCC | i | 7.5* | i | i | i
CCn1c(N)nc2ccccc21 | i | i | i | i | i
NC(=O)NC(=O)C(Nc1ccc(N2CCCCC2)cc1)c1ccccc1 (centres undefined) | -9.1* | i | i | i | i
CC(C)(C)c1ccc(/C=N/NC(=O)C[n+]2ccccc2)cc1 | -7.1* | i | i | i | i
COc1cc2ncc(S(=O)(=O)c3ccccc3)c(N3CCC4(CC3)OCCO4)c2cc1OC | i | i | i | i | i
CN(C(=S)Nc1ccc(SC(F)F)cc1)C(c1ccccc1)c1ccccc1 | -7.4* | i | i | i | i
CCN(CC)CCNc1ncnc2c1[nH]c1ccc(OC)cc12 | i | i | i | i | i
COc1ccc(-c2nn(-c3ccccc3)cc2/C=N/NC(=O)c2ccc(Br)o2)cc1 | -8.1* | i | i | i | i
Cn1cc(/C=C(\C(=O)O)C(C(=O)O)=C2CCCCC2)c2ccccc21 | i | i | i | -4.8* | i
COc1ccc(OC)c(Nc2nc(N(C)c3ccccc3)nc(N)c2[N+](=O)[O-])c1 | -8.1* | i | i | i | i
SMILES | RGS4 pot | MrgX1 allo act | MrgX1 ag | MrgX1 antagonist | RGS4 inh
CCOc1cc(CNCc2cccs2)ccc1OCC(=O)NC(C)(C)C | i | i | i | i | i
Nc1cc(N)c(OCC(F)(F)F)cc1OCC(F)(F)F | i | i | i | i | 6.7*
COc1cc(CN2CCc3ccc(NC(=O)CCc4ccccc4OC)cc3C2)ccc1O | i | i | i | i | i
CC(C)c1ccc(NC(=O)C(=O)c2cn(CC(=O)N3CCCCC3)c3ccccc23)cc1 | i | i | i | i | i
COc1ccccc1-c1nc2c(c(SCC(=O)N3CCCCC3)n1)Cc1c(CO)cnc(C)c1O2 | -8.1* | i | i | i | i
CCO/C=C/C(O)(CNC(=O)COc1ccccc1F)C(F)(F)F (centres undefined) | i | i | i | i | i
O=c1[nH]c2cc3c(cc2cc1CN(Cc1ccccc1)Cc1nnnn1Cc1ccco1)OCCO3 | i | nt | nt | nt | i
Cc1nc2ccccn2c1C(=O)N/N=C/c1ccc([N+](=O)[O-])cc1 | i | i | i | i | i
COCCOC(=O)/C(=C\c1cc(C(C)(C)C)c(O)c(C(C)(C)C)c1)C(C)=O | i | 6.6* | i | i | i
Cc1cc(C)n(CC(=O)N/N=C/c2cccs2)n1 | i | i | i | -4.6* | i
COc1ccc(-n2c3c(cc(C(=O)N4CCC(C)CC4)c2=O)C(=O)CC(C)(C)C3)cc1 | i | i | i | i | i
COCCCNC(CC(=O)Nc1cc(C)cc(C)c1)C(=O)O (centres undefined) | i | i | i | i | i
O=C(Nc1nc(-c2ccc3c(c2)OCO3)cs1)C1COc2ccccc2O1 (centres undefined) | -7.5* | i | i | i | i
Cc1ccc(NC(=O)/C(Cl)=C/c2ccccc2)cc1C | i | 9* | i | i | i
CCn1cc(C(=O)O)c(=O)c2cc(F)c(N/N=C/c3ccccc3[N+](=O)[O-])cc21 | -9.4* | i | i | i | i
O=C(NCCCN1CCCCC1)c1ccc(CS(=O)c2ccc(Cl)cc2)o1 (centres undefined) | i | i | i | i | i
O=C(Nc1cccnc1)c1cc(-c2cccc(Br)c2)nc2ccccc12 | -7.1* | i | i | i | i
COc1ccc(N=C2S/C(=C\c3ccc(Cl)c([N+](=O)[O-])c3)C(=O)N2CCN(C)C)cc1 | i | i | i | i | 13*
CCOC(=O)C(NC(=O)c1ccccc1)(Nc1cc(C)on1)C(F)(F)F (centres undefined) | i | i | i | i | i
Cc1nn(-c2ccccc2)c(Cl)c1/C=N/NC(=O)OC(C)(C)C | -8* | i | i | i | i
Cc1cc(=O)[nH]c(SCc2nnnn2-c2ccc(Cl)cc2)n1 | i | i | i | i | i
Cc1ccc(S(=O)(=O)N/N=C/c2cccc3c2OCCO3)cc1 | i | i | i | i | i
c1ccc(-c2oc3ncnc(NCCCn4ccnc4)c3c2-c2ccccc2)cc1 | i | i | i | -5.4* | i
Cc1ccc(CN(C)C(=O)c2cc(COc3ccc(F)cc3Cl)on2)o1 | i | i | i | i | i
Cc1ccc(-n2[nH]c(C)c(C=Nc3ccc(S(=O)(=O)Nc4nccs4)cc3)c2=O)cc1 | i | i | i | i | i
CCOC(=O)c1cc2c(ccn2C)n1Cc1ccccc1Cl | -7.3* | i | i | i | i
Cc1ccc(N(CCC#N)C(=O)COC(=O)c2ccccc2SCC(=O)N2CCCC2)cc1 | i | i | i | i | i

Screens from PubChem.
